Calls of active or inactive are those of the source. The rule behind the calls is not given here.
Tests used:
[1] = tested on: Mus musculus; assay: Antiinflammatory activity against carrageenan-induced paw edema in Swiss albino mouse assessed as swelling thickness at 100 mg/kg, po after 90 mins; type: functional
Procedure, shortened: (§1)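 Oral dosing in 0.5% CMC; vehicle to controls. Then carrageenan (0.5 mg/25 ll, freshly suspended in 154 mM saline) injected into the right hind paw subplantar tissue; saline into the left paw. Right-left footpad thickness difference measured by dial gauge calliper every 90 min over 6 h. Inhibition % is relative to vehicle control. n = 6; mean ± SEM.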

[2] = tested on: Mus musculus; assay: Antiinflammatory activity against carrageenan-induced paw edema in Swiss albino mouse assessed as swelling thickness at 100 mg/kg, po after 180 mins; type: functional; procedure, shortened: as §1
[3] = tested on: Mus musculus; assay: Antiinflammatory activity against carrageenan-induced paw edema in Swiss albino mouse assessed as swelling thickness at 100 mg/kg, po after 270 mins; type: functional; procedure, shortened: as §1
[4] = tested on: Mus musculus; assay: Antiinflammatory activity against carrageenan-induced paw edema in Swiss albino mouse assessed as swelling thickness at 100 mg/kg, po after 360 mins; type: functional; procedure, shortened: as §1
[5] = tested on: Mus musculus; assay: Inhibition of carrageenan-induced paw edema in Swiss albino mouse at 100 mg/kg, po after 90 mins relative to control; type: functional; settings: 1.5 h; procedure, shortened: as §1
[6] = tested on: Mus musculus; assay: Inhibition of carrageenan-induced paw edema in Swiss albino mouse at 100 mg/kg, po after 180 mins relative to control; type: functional; settings: 3 h; procedure, shortened: as §1
[7] = tested on: Mus musculus; assay: Inhibition of carrageenan-induced paw edema in Swiss albino mouse at 100 mg/kg, po after 270 mins relative to control; type: functional; settings: 4.5 h; procedure, shortened: as §1
[8] = tested on: Mus musculus; assay: Inhibition of carrageenan-induced paw edema in Swiss albino mouse at 100 mg/kg, po after 360 mins relative to control; type: functional; settings: 6 h; procedure, shortened: as §1
[9] = tested on: Mus musculus; assay: Analgesic activity against p-benzoquinone-induced abdominal constriction in Swiss albino mouse assessed as number of writhings at 25 mg/kg, po; type: functional, Abdomen
Procedure, shortened: (§2)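 Test samples given orally in 0.5% CMC; vehicle to controls. 60 min later, 2.5% (v/v) p-benzoquinone in distilled water, 0.1 ml/10 g, given i.p. Mice housed singly; writhes counted for 15 min starting 5 min after injection. Activity is % change from vehicle controls. n = 6; mean ± SEM.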

[10] = tested on: Mus musculus; assay: Analgesic activity against p-benzoquinone-induced abdominal constriction in Swiss albino mouse assessed as number of writhings at 50 mg/kg, po; type: functional, Abdomen; procedure, shortened: as §2
[11] = tested on: Mus musculus; assay: Analgesic activity against p-benzoquinone-induced abdominal constriction in Swiss albino mouse assessed as number of writhings at 100 mg/kg, po; type: functional, Abdomen; procedure, shortened: as §2
[12] = tested on: Mus musculus; assay: Analgesic activity against p-benzoquinone-induced abdominal constriction in Swiss albino mouse assessed as number of writhings at 200 mg/kg, po; type: functional, Abdomen; procedure, shortened: as §2
[13] = tested on: Mus musculus; assay: Inhibition of p-benzoquinone-induced writhing in Swiss albino mouse at 25 mg/kg, po relative to control; type: functional
Procedure, shortened: (§3)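 Mice, n = 6 per group, dosed orally with a suspension in 0.5% sodium CMC. 60 min later, 0.1 ml/10 g of 2.5% […] p-benzoquinone in distilled water given ip. Abdominal writhes counted per animal for 15 min, starting 5 min after injection. Expressed as % change in mean writhing count versus vehicle controls.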

[14] = tested on: Mus musculus; assay: Inhibition of p-benzoquinone-induced writhing in Swiss albino mouse at 50 mg/kg, po relative to control; type: functional; procedure, shortened: as §3
[15] = tested on: Mus musculus; assay: Inhibition of p-benzoquinone-induced writhing in Swiss albino mouse at 100 mg/kg, po relative to control; type: functional; procedure, shortened: as §3
[16] = tested on: Mus musculus; assay: Inhibition of p-benzoquinone-induced writhing in Swiss albino mouse at 200 mg/kg, po relative to control; type: functional; procedure, shortened: as §3
[17] = tested on: Mus musculus; assay: Gastric-ulcerogenic effect in Swiss albino mouse assessed as lesions at 25 mg/kg, po; type: functional, organism-based; parameters: dose 25 mg/kg
Procedure, shortened: (§4)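 Mice killed under deep ether anesthesia 3 h after the writhing test; the oral dose in 0.5% CMC was the one used in that test. Stomachs removed, opened along the great curvature and examined under a dissecting microscope for lesions or bleeding. Reported as ratio of ulceration; n = 6.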

[18] = tested on: Mus musculus; assay: Gastric-ulcerogenic effect in Swiss albino mouse assessed as lesions at 50 mg/kg, po; type: functional, organism-based; parameters: dose 50 mg/kg; procedure, shortened: as §4
[19] = tested on: Mus musculus; assay: Gastric-ulcerogenic effect in Swiss albino mouse assessed as lesions at 100 mg/kg, po; type: functional, organism-based; parameters: dose 100 mg/kg; procedure, shortened: as §4
[20] = tested on: Mus musculus; assay: Antiinflammatory activity against carrageenan-induced paw edema in Swiss albino mouse assessed as swelling thickness at 25 mg/kg, po after 90 mins; type: functional; procedure, shortened: as §1
[21] = tested on: Mus musculus; assay: Antiinflammatory activity against carrageenan-induced paw edema in Swiss albino mouse assessed as swelling thickness at 25 mg/kg, po after 180 mins; type: functional; procedure, shortened: as §1
[22] = tested on: Mus musculus; assay: Antiinflammatory activity against carrageenan-induced paw edema in Swiss albino mouse assessed as swelling thickness at 25 mg/kg, po after 270 mins; type: functional; procedure, shortened: as §1
[23] = tested on: Mus musculus; assay: Antiinflammatory activity against carrageenan-induced paw edema in Swiss albino mouse assessed as swelling thickness at 25 mg/kg, po after 360 mins; type: functional; procedure, shortened: as §1
[24] = tested on: Mus musculus; assay: Antiinflammatory activity against carrageenan-induced paw edema in Swiss albino mouse assessed as swelling thickness at 50 mg/kg, po after 180 mins; type: functional; procedure, shortened: as §1
[25] = tested on: Mus musculus; assay: Antiinflammatory activity against carrageenan-induced paw edema in Swiss albino mouse assessed as swelling thickness at 50 mg/kg, po after 270 mins; type: functional; procedure, shortened: as §1
[26] = tested on: Mus musculus; assay: Antiinflammatory activity against carrageenan-induced paw edema in Swiss albino mouse assessed as swelling thickness at 50 mg/kg, po after 360 mins; type: functional; procedure, shortened: as §1
[27] = tested on: Mus musculus; assay: Antiinflammatory activity against carrageenan-induced paw edema in Swiss albino mouse assessed as swelling thickness at 200 mg/kg, po after 90 mins; type: functional; procedure, shortened: as §1
[28] = tested on: Mus musculus; assay: Antiinflammatory activity against carrageenan-induced paw edema in Swiss albino mouse assessed as swelling thickness at 200 mg/kg, po after 180 mins; type: functional; procedure, shortened: as §1
[29] = tested on: Mus musculus; assay: Antiinflammatory activity against carrageenan-induced paw edema in Swiss albino mouse assessed as swelling thickness at 200 mg/kg, po after 270 mins; type: functional; procedure, shortened: as §1
[30] = tested on: Mus musculus; assay: Antiinflammatory activity against carrageenan-induced paw edema in Swiss albino mouse assessed as swelling thickness at 200 mg/kg, po after 360 mins; type: functional; procedure, shortened: as §1
[31] = tested on: Mus musculus; assay: Inhibition of carrageenan-induced paw edema in Swiss albino mouse at 50 mg/kg, po after 90 mins relative to control; type: functional; settings: 1.5 h
Procedure, shortened: (§5)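 Mice, n = 6 per group. Test agent given orally as a suspension in 0.5% sodium CMC in distilled water; controls received vehicle only. Afterwards, 0.5 mg/25 ll carrageenan in saline (154 mM NaCl) injected subplantar into the right hind paw, saline into the left. Right-minus-left footpad thickness measured by dial gauge caliper every 90 min for 6 h. Inhibition is relative to vehicle-control group means.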

[32] = tested on: Mus musculus; assay: Inhibition of carrageenan-induced paw edema in Swiss albino mouse at 50 mg/kg, po after 180 mins relative to control; type: functional; settings: 3 h; procedure, shortened: as §1
[33] = tested on: Mus musculus; assay: Inhibition of carrageenan-induced paw edema in Swiss albino mouse at 50 mg/kg, po after 270 mins relative to control; type: functional; settings: 4.5 h; procedure, shortened: as §5
[34] = tested on: Mus musculus; assay: Inhibition of carrageenan-induced paw edema in Swiss albino mouse at 50 mg/kg, po after 360 mins relative to control; type: functional; settings: 6 h; procedure, shortened: as §5
[35] = tested on: Mus musculus; assay: Acute toxicity in Swiss albino mouse assessed as lethal effect at 25 mg/kg/day, po after 72 hrs; type: organism-based; parameters: route oral; settings: in vivo
Procedure, shortened: (§6)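 Oral single dose suspended in 0.5% carboxymethylcellulose, given after a 24 h fast; food and water returned 1 h after dosing. Vehicle-only controls. Mice observed at 1 h, then once daily for 72 h, for toxic signs and mortality.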

[36] = tested on: Mus musculus; assay: Acute toxicity in Swiss albino mouse assessed as lethal effect at 50 mg/kg/day, po after 72 hrs; type: organism-based; parameters: route oral; settings: in vivo; procedure, shortened: as §6
[37] = tested on: Mus musculus; assay: Acute toxicity in Swiss albino mouse assessed as lethal effect at 100 mg/kg/day, po after 72 hrs; type: organism-based; parameters: route oral; settings: in vivo; procedure, shortened: as §6
[38] = tested on: Mus musculus; assay: Acute toxicity in Swiss albino mouse assessed as lethal effect at 200 mg/kg/day, po after 72 hrs; type: organism-based; parameters: route oral; settings: in vivo; procedure, shortened: as §6
[39] = tested on: Mus musculus; assay: Antiinflammatory activity against carrageenan-induced paw edema in Swiss albino mouse assessed as swelling thickness at 50 mg/kg, po after 90 mins; type: functional; procedure, shortened: as §1

CS(=O)(=O)c1nc(-c2ccc(Cl)cc2)n[nH]1
Activity [1]: 37.5 10^-2mm
Activity [2]: 42.8 10^-2mm
Activity [3]: 46.2 10^-2mm
Activity [4]: 51.2 10^-2mm
inhibition in vivo at 100 mg/kg [5]: 16.3%
inhibition in vivo at 100 mg/kg [6]: 16.9%
inhibition in vivo at 100 mg/kg [7]: 21.4%
inhibition in vivo at 100 mg/kg [8]: 25.6%
Activity [9]: 42.8
Activity [10]: 29.4
Activity [11]: 31
Activity [12]: 46.8
inhibition in vivo at 25 mg/kg [13]: 16.7%
inhibition in vivo at 50 mg/kg [14]: 42.8%
inhibition in vivo at 100 mg/kg [15]: 34.5%
inhibition in vivo at 200 mg/kg [16]: 8.9%
Activity [17]: Active
Activity [18]: Active
Activity [19]: Active
Activity [20]: 55.2 10^-2mm
Activity [21]: 62.8 10^-2mm
Activity [22]: 69.5 10^-2mm
Activity [23]: 75.4 10^-2mm
Activity [24]: 46.2 10^-2mm
Activity [25]: 47.9 10^-2mm
Activity [26]: 50.2 10^-2mm
Activity [27]: 59.4 10^-2mm
Activity [28]: 65.8 10^-2mm
Activity [29]: 69.4 10^-2mm
Activity [30]: 76.1 10^-2mm
inhibition in vivo at 50 mg/kg [31]: 18%
inhibition in vivo at 50 mg/kg [32]: 22.2%
inhibition in vivo at 50 mg/kg [33]: 26.1%
inhibition in vivo at 50 mg/kg [34]: 30.3%
Activity [35]: Non-toxic
Activity [36]: Non-toxic
Activity [37]: Non-toxic
Activity [38]: Non-toxic
Activity [39]: 43.6 10^-2mm
